From ChEMBL document CHEMBL2157970, “New prenylated isoflavonoids as protein tyrosine phosphatase 1B (PTP1B) inhibitors from Erythrina addisoniae” (Bioorg Med Chem, 2012) come the findings set out here.

One test has as its system NCI/ADR-RES. The test can be described thus: Ratio of tamoxifen IC50 to compound IC50 for human MCF7/ADR cells. Type of test: functional.
The subject of test [1] is MDA-MB-231. The test can be described thus: Cytotoxicity against human MDA-MB-231 cells after 48 hrs by MTT assay. The format is functional, cell-based. The procedure, abridged: (§1)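 Cells kept in DMEM with 10% heat-inactivated FBS, 4.5 g/L D-glucose, sodium pyruvate and L-glutamine at 37 °C, 5% CO2. Seeded at 1 × 10^4 cells/well, left to adhere 24 h, then exposed 48 h to a range of concentrations at 0.05% (v/v) DMSO final. MTT added for 4 h, absorbance at 550 nm. Viability taken relative to control wells; IC50 from triplicates, mean ± SD.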

The target of test [2] is T1, Tyrosine-protein phosphatase non-receptor type 1 (Homo sapiens, UniProt P18031).
T1 sequence (P18031 whole entry): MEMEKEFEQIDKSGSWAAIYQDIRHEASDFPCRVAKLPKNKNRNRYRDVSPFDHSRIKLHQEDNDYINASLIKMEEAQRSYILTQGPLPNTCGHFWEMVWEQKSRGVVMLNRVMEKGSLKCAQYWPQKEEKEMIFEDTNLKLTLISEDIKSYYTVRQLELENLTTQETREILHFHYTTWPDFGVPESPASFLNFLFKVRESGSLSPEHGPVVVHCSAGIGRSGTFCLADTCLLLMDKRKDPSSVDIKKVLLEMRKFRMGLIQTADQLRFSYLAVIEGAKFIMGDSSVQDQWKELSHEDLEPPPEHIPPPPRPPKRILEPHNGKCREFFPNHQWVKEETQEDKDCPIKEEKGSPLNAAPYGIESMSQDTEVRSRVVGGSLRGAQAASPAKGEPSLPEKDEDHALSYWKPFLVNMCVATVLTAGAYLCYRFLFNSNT
Briefly: Inhibition of human recombinant PTP1B using p-nitrophenyl phosphate as substrate after 30 mins. The procedure, abridged:
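Human recombinant enzyme (0.05–0.1 µg) with 2 mM p-NPP in 50 mM citrate pH 6.0, 0.1 M NaCl, 1 mM EDTA, 1 mM DTT, 37 °C for 30 min. IC50 by regression, mean ± SD of three replicates.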

In another test the test system is MCF7. The test can be described thus: Cytotoxicity against human MCF7 cells after 48 hrs by MTT assay. Type of test: functional, cell-based. The procedure, abridged: as §1
On the technique in general: Tetrazolium dyes change colour on reduction, which living cells bring about.

The nature of test [3]: Cytotoxicity against human MCF7/ADR cells after 48 hrs by MTT assay. Type of test: functional, cell-based, NCI/ADR-RES. The gist of the method: as §1
For test [4], the system named is MDA-MB-231. Briefly: Ratio of tamoxifen IC50 to compound IC50 for human MDA-MB-231 cells. Type of test: functional.
[5] abbreviates: Homo sapiens, MDA-MB-231, 48 h, read-out: IC50.
Setting [6] is: Homo sapiens, MCF7, 48 h, read-out: IC50.
Where [7] appears, read: Homo sapiens, NCI/ADR-RES, 48 h, read-out: IC50.

As to `CC(C)=CCc1c2c(c(O)c3c(=O)c(-c4ccc(O)cc4)coc13)CC(C(C)(C)O)O2` (centres undefined) [ECHRENONE B10], the Ratio IC50 in the test on NCI/ADR-RES is 1.93; in the test with MDA-MB-231 [4], over 3. Besides, the IC50 in the test on MDA-MB-231 [1] (setting [5]) worked out at 3.97 µM; in test [2], 24.2 µM; with MCF7 (setting [6]) it was 4.32 µM; in test [3] (setting [7]) it was 5.76 µM.

`COc1ccc([C@H]2COc3cc(O)cc(O)c3C2=O)cc1CC=C(C)C` [ERYTHRADDISON III]: the 50% inhibitory concentration (IC50) with MDA-MB-231 [1] (setting [5]) came out at 6.92 µM; in test [2], 4.6 µM; in the test with MCF7 (setting [6]) it was 6.84 µM; in test [3] (setting [7]) it was 9.22 µM.

Take `COC(c1c2c(c(O)c3c(=O)c(-c4ccc(O)cc4)coc13)C=CC(C)(C)O2)C(O)C(C)(C)O` (centres undefined) [ERYTHRADDISON I]: the IC50 entry in the test with MDA-MB-231 [1] (mda-mb-231) was “Not Active”; in test [2], over 30 µM; with MCF7 (mcf7), “Not Active”; in test [3] (nci/adr-res) it was “Not Active”.

For `CC(C)=CCc1cc(-c2coc3c(CC=C(C)C)c(O)ccc3c2=O)ccc1O` [ERYSUBIN F], the half-maximal inhibitory concentration (IC50) in test [2] is 7.8 µM.

On to `CC(C)=CCc1cc2c(=O)c(-c3ccc(O)cc3O)coc2c(CC=C(C)C)c1O` [ERYTHRADDISON II], for which the concentration for half-maximal inhibition (IC50) is 4.57 µM with MDA-MB-231 [1] (setting [5]), 17.4 µM in test [2], 11.4 µM in the test with MCF7 (setting [6]) and 6.75 µM in test [3] (setting [7]).

With `CC/C(=C(\c1ccccc1)c1ccc(OCCN(C)C)cc1)c1ccccc1` [TAMOXIFEN], the IC50 in the test with MCF7 (setting [6]) was determined as 11.4 µM.

For `COc1cc2c(cc1[C@H]1COc3cc(O)cc(O)c3C1=O)C=CC(C)(C)O2` [ERYTHRADDISON IV], the concentration for half-maximal inhibition (IC50) with MDA-MB-231 [1] (setting [5]) is 6.34 µM; in test [2] it was 13.8 µM; in the test on MCF7 (setting [6]), 11 µM; in test [3] (setting [7]) it was 6.06 µM.

By IC50 is commonly meant the concentration needed to halve the response being measured.
